Data on 14 compounds can be found in ChEMBL document CHEMBL4699407, “Isoquinoline thiosemicarbazone displays potent anticancer activity with in vivo efficacy against aggressive leukemias” (RSC Med Chem, 2020).

Test [1] deals with MIA PaCa-2. Nature of the test: Cytotoxicity against human MIA PaCa2 cells assessed as reduction in cell viability in presence of Cu2+ incubated for 72 hrs by cell titer-glo luminescent cell viability assay. Format: functional, cell-based. As to conditions: MIA PaCa-2, 72 h. The essentials:
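Cells were grown in DMEM or RPMI with 10% FBS, without antibiotics, at 37 °C, 20% O2, 5% CO2. Adherent lines were seeded at 500 cells/well. Serially diluted compound was given with 20 μM Cu(II) (CuCl2) for 72 h; leukemia models received pre-formed 1:1 copper complex. ATP was read by CellTiter-Glo luminescence. IC50 is relative to DMSO-treated cells.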
In general terms: In ATP-based viability assays light output follows the ATP content of the culture.

Test [2] concerns MIA PaCa-2. Nature of the test: Cytotoxicity against human MIA PaCa2 cells assessed as reduction in cell viability 72 hrs by cell titer-glo luminescent cell viability assay. Format: functional. The essentials:
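MIAPACA2 cells in conventional medium without copper supplement got serially diluted compound for 72 h. ATP content was read by CellTiter-Glo, and IC90 (90% proliferation inhibition vs DMSO control) was calculated.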

As usually defined, the IC90 is the concentration at which the effect reaches the 90% level. Consider `CN(C)C(=S)NN=Cc1ncc(F)c2ccccc12`, for which the IC90 in test [1] was 26.6 nM; in test [2], 274 nM.
In the case of `CNC(=S)N/N=C/c1ncc(F)c2ccccc12`, the IC90 in test [1] amounted to 114 nM.
As to `CNc1cccc2c(C=NNC(=S)N(C)C)ncc(F)c12`, the IC90 is 42.3 nM in test [1] and 327 nM in test [2].
Taken in the same sequence, the figures for `CNC(=S)NN=Cc1nccc2c(N)cccc12` were 7080 nM and 11200 nM.
Turning to `NC(=S)N/N=C/c1nccc2c(N)cccc12`, the IC90 in test [1] amounted to 71100 nM.
As to `CN(C)C(=S)NN=Cc1nccc2ccccc12`, the figures for the IC90 in test [1] and in test [2] were 73.7 nM and 29600 nM, respectively.
Regarding `CNC(=S)NN=Cc1nccc2c(NC)cccc12`, the IC90 in test [1] is 607 nM; in test [2] it was 4240 nM.
As to `CNC(=S)N/N=C/c1nccc2ccccc12`, the IC90 in test [1] came out at 331 nM.
The same measure, in the same setting: the figure for `CNC(=S)N/N=C/c1nccc2cc(F)ccc12` is 233 nM.
Same read-out and setting: the same measure for `NC(=S)N/N=C/c1ncc(F)c2ccccc12`: 2060 nM; for `CNc1cccc2c(/C=N/NC(N)=S)nccc12`: 5330 nM.
The same measure, in the same setting: the same measure for `NC(=S)N/N=C/c1nccc2ccccc12`: 2210 nM.
Turning to `CNc1c(F)ccc2c(C=NNC(=S)N(C)C)nccc12`, the IC90 in test [1] was 38.4 nM; in test [2], 272 nM.
In the case of `NC(=S)N/N=C/c1nccc2cc(F)ccc12`, the IC90 in test [1] is 2040 nM.
